By IC50 is commonly meant the concentration needed to halve the response being measured. One may read the inhibition as the change of the read-out against control, counted positive when it falls.

Activity calls are given as the source filed them. The calls are words filed in the database; no cut-off is given here. Where only a bound is given, the exact number is not on record here.

23 molecules from ChEMBL document CHEMBL1765014, “Non-peptide NK1 receptor ligands based on the 4-phenylpyridine moiety” (Bioorg Med Chem, 2011) can be followed below.

For experiment [1], the target named is Substance-P receptor (Homo sapiens, UniProt P25103). In words: Displacement of [125I]BH-SP from human recombinant NK1 receptor expressed in CHO cells after 90 mins. Type of experiment: cell-based. Background: In a radioligand displacement assay an active substance lowers the binding of a labelled ligand.
A short description of experiment [2]: Antiangiogenic activity in bovine CVEC cell assessed as inhibition of Sar9-SP-sulfone-induced proliferation at 1 uM after 48 hrs by microscopic analysis. Type of experiment: functional. The conditions noted are these: Bos taurus. A digest of the protocol: (§1)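 Subconfluent, synchronized bovine CVEC were stimulated with 10 nM Sar9-SP-sulfone, with or without test compound, for 48 h. Fixed and stained cells were counted microscopically as total cell number per well. Results are expressed as % inhibition of agonist-induced proliferation. Data are means ± SEM of three experiments; Student's t test.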

The nature of experiment [3]: Antiangiogenic activity in bovine CVEC cell assessed as inhibition of Sar9-SP-sulfone-induced proliferation at 100 nM after 48 hrs by microscopic analysis. Format: functional. The conditions noted are these: Bos taurus. The procedure, abridged: as §1
Experiment [4] in a line: Antiangiogenic activity in bovine CVEC cell assessed as inhibition of Sar9-SP-sulfone-induced cell migration at 1 uM after 4 hrs by microscopic analysis. Type of experiment: functional. The conditions noted are these: Bos taurus. A digest of the protocol:
(§2)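 Bovine post-capillary venular endothelial cells (CVEC), cultured as previously described. Cells migrated toward 10 nM Sar9-SP-sulfone with or without test compound in a Neuroprobe microchemotaxis chamber and were evaluated after 4 h. Results are expressed as % inhibition of Sar9-SP-sulfone-induced activity. Data are means ± SEM of three experiments; Student's t test.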

Experiment [5] is described as follows: Antiangiogenic activity in bovine CVEC cell assessed as inhibition of Sar9-SP-sulfone-induced cell migration at 100 nM after 4 hrs by microscopic analysis. Format: functional. The note with it: Bos taurus. A digest of the protocol:
as §2

In experiment [6] the test system is CVEC. In words: Antiangiogenic activity in bovine CVEC cell assessed as cell proliferation at 100 nM to 1 uM after 48 hrs by microscopic analysis. Type of experiment: functional, cell-based. The conditions noted are these: Bos taurus. A digest of the protocol:
as §1

In experiment [7] the test system is CVEC. In words: Antiangiogenic activity in bovine CVEC cell assessed as cell migration at 100 nM to 1 uM after 4 hrs by microscopic analysis. Type of experiment: functional, cell-based. The conditions noted are these: Bos taurus. A digest of the protocol:
as §2

The nature of experiment [8]: Antiangiogenic activity in bovine CVEC cell assessed as inhibition of Sar9-SP-sulfone-induced proliferation after 48 hrs by microscopic analysis. Format: functional, cell-based. The note with it: Bos taurus. The procedure, abridged:
as §1

Experiment [9] in a line: Antiangiogenic activity in bovine CVEC cell assessed as inhibition of Sar9-SP-sulfone-induced cell migration after 4 hrs by microscopic analysis. Type of experiment: functional, cell-based. The note with it: Bos taurus. A digest of the protocol: as §2

Chain of Substance-P receptor (P25103 whole entry): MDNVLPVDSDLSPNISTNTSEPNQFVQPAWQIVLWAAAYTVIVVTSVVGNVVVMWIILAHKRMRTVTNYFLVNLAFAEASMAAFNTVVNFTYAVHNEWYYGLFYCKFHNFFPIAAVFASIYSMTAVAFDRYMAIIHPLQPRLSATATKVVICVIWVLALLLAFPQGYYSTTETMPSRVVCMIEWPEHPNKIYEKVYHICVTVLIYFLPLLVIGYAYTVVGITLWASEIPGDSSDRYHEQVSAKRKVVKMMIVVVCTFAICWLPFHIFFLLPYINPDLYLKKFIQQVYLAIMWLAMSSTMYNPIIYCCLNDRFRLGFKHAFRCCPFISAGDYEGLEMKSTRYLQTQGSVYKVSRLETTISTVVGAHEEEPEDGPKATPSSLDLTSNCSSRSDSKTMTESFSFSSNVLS

Turning to `Cc1nc(Cl)cc(-c2ccccc2)c1C(=O)N(C)Cc1cc(C(F)(F)F)cc(C(F)(F)F)c1`, the IC50 in [1] amounted to 91 nM.

For the molecule `Cc1c(C(=O)N(C)Cc2cc(C(F)(F)F)cc(C(F)(F)F)c2)c(-c2ccccc2)cc2nncn12`, the IC50 in [1] came to 53 nM.

`Cc1nc(N2CCN(C)CC2)cc(-c2ccccc2)c1C(=O)NCc1cc(C(F)(F)F)cc(C(F)(F)F)c1`: the IC50 in experiment [1] turned out to be 53 nM. The inhibition at 1 µM amounted to 76.3% in experiment [2] and 100% in experiment [4]. The inhibition at 0.1 µM in experiment [3] turned out to be 33.5%; in [5], 100%. Moreover, the result in experiment [6] and in [7] was inactive.

On to `CN(Cc1cc(C(F)(F)F)cc(C(F)(F)F)c1)C(=O)c1c(CO)nc2ccccc2c1-c1ccccc1`, for which the IC50 in [1] is 42 nM.

Take `Cc1cc(-c2ccccc2)c(C(=O)NCc2cc(C(F)(F)F)cc(C(F)(F)F)c2)c(C)n1`: the IC50 in experiment [1] was 434 nM.

As for `Cc1c(C(=O)NCc2cc(C(F)(F)F)cc(C(F)(F)F)c2)c(-c2ccccc2)cc[n+]1[O-]`, the IC50 in [1] came to 342 nM.

For the molecule `O=C(NCc1cc(C(F)(F)F)cc(C(F)(F)F)c1)c1c(CO)nc2ccccc2c1-c1ccccc1`, in experiment [1], the IC50 was found to be 227 nM.

For `Cc1nc(Cl)cc(-c2ccccc2)c1C(=O)NCc1cc(C(F)(F)F)cc(C(F)(F)F)c1`, in [1], the IC50 was 270 nM.

On to `Cc1cc(-c2ccccc2)c(C(=O)N(C)Cc2cc(C(F)(F)F)cc(C(F)(F)F)c2)c(C)n1`, for which, in experiment [1], the 50% inhibitory concentration (IC50) came to 41 nM.

For `O=C(NCc1cc(C(F)(F)F)cc(C(F)(F)F)c1)c1c(-c2ccccc2)ccnc1CCl`, in experiment [1], the IC50 was 235 nM.

Turning to `Cc1nc2ccccc2c(-c2ccccc2)c1C(=O)NCc1cc(C(F)(F)F)cc(C(F)(F)F)c1`, in [1], the 50% inhibitory concentration (IC50) stood at 257 nM.

On to `Cc1c(C(=O)NCc2cc(C(F)(F)F)cc(C(F)(F)F)c2)c(-c2ccccc2)cc2nnnn12`, for which, in experiment [1], the IC50 is 279 nM.

Take `Cc1nc(N2CCN(C)CC2)cc(-c2ccccc2)c1C(=O)N(C)Cc1cc(C(F)(F)F)cc(C(F)(F)F)c1`: the concentration for half-maximal inhibition (IC50) in [1] turned out to be 4.8 nM. Further, the inhibition at 1 µM in experiment [2] was found to be 79.7%; in experiment [4], 99%. Moreover, the inhibition at 0.1 µM in [3] came to 7.6%; in experiment [5] it was 100%. Further, the outcome in experiment [6] and in [7] was inactive.

For `Cc1nccc(-c2ccccc2)c1C(=O)NCc1cc(C(F)(F)F)cc(C(F)(F)F)c1`, the IC50 in [1] came to 653 nM.

As for `Cc1c(C(=O)N(C)Cc2cc(C(F)(F)F)cc(C(F)(F)F)c2)c(-c2ccccc2)cc2nnnn12`, in experiment [1], the IC50 was found to be 57 nM.

On to `Cc1nc2ccccc2c(-c2ccccc2)c1C(=O)N(C)Cc1cc(C(F)(F)F)cc(C(F)(F)F)c1`, for which, in experiment [1], the IC50 was 19 nM.

`COc1ccccc1CNC(=O)c1c(-c2ccccc2)ccnc1C`: the results for the inhibition at 1 µM in experiment [2] and in [4] were 11% and 9%, respectively. Besides, the inhibition at 0.1 µM in experiment [3] and in [5] was 0% in each case. Besides, the IC50 in [8] and in experiment [9] was greater than 1000 nM in each case.

In the case of `Cc1c(C(=O)NCc2cc(C(F)(F)F)cc(C(F)(F)F)c2)c(-c2ccccc2)cc2nncn12`, the IC50 in experiment [1] came out at 698 nM.

Turning to `CN(Cc1cc(C(F)(F)F)cc(C(F)(F)F)c1)C(=O)c1cnc2ccccc2c1-c1ccccc1`, in experiment [1], the IC50 was found to be 92 nM.

On to `O=C(NCc1cc(C(F)(F)F)cc(C(F)(F)F)c1)c1cnc2ccccc2c1-c1ccccc1`, for which the IC50 in [1] was found to be 208 nM.

On to `Cc1nccc(-c2ccccc2)c1C(=O)N(C)Cc1cc(C(F)(F)F)cc(C(F)(F)F)c1`, for which, in experiment [1], the IC50 was determined as 98 nM.

`CN(Cc1cc(C(F)(F)F)cc(C(F)(F)F)c1)C(=O)c1c(-c2ccccc2)ccnc1CCl`: in experiment [1], the IC50 worked out at 52 nM.

For `Cc1c(C(=O)N(C)Cc2cc(C(F)(F)F)cc(C(F)(F)F)c2)c(-c2ccccc2)cc[n+]1[O-]`, in [1], the IC50 was 32 nM.
